{"source": "ChEMBL document CHEMBL1134616", "about": "“Novel 7-oxyiminomethyl derivatives of camptothecin with potent in vitro and in vivo antitumor activity” (J Med Chem, 2001)", "key": {"NCI-H460 [1]": {"test_system": "NCI-H460", "experiment": "Log 10 cell kill induced by treatment iin CD1 mice with human Non-Small-Cell tumor at a oral dose of 1 mg/kg", "format": "functional", "outline": "(§1)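 Nude athymic CD1 mice, 8–10 weeks, carrying s.c. human lung tumor fragments in both flanks. Given per os on a q4dx4 schedule at 10 mL/kg, starting when tumors were visible but not measurable. Volume = d²×D/2. Log10 cell kill = T−C/3.32 × tumor doubling time, where T and C are the days for treated and control tumors to reach a mean volume of 1000 mm³.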"}, "NCI-H460 [2]": {"test_system": "NCI-H460", "experiment": "Percentage of body weight loss in CD1 mice with human Non-Small-Cell tumor at a oral dose of 2 mg/kg", "format": "functional", "outline": "(§2)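 Nude athymic CD1 mice, 8–10 weeks old, bearing s.c. human lung tumor xenografts in both flanks. Given oral drug in 10 mL/kg on a q4dx4 schedule, beginning when tumors were visible but not measurable. Read-out is percent body weight loss after drug treatment.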"}, "[3]": {"experiment": "No. of dead mice/ total No. of mice in mice with lung carcinoma LX-1 at a oral dose of 3 mg/kg", "format": "ADME, organism-based", "design": "dose 3 mg/kg, route oral", "details": "mouse, in vivo", "outline": "(§3)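 Human lung tumor s.c. xenografts (fragments, both flanks) in nude athymic CD1 mice aged 8–10 weeks. Oral q4dx4 dosing at 10 mL/kg, begun when tumors were visible but not measurable. Toxicity is recorded as the number of dead mice over the total number of treated mice.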"}, "NCI-H460 [4]": {"test_system": "NCI-H460", "experiment": "Complete response in CD1 mice with human Non-Small-Cell tumor at a oral dose of 3 mg/kg", "format": "functional", "outline": "(§4)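 Nude athymic CD1 mice, 8–10 weeks old, carrying serially passaged human lung tumor fragments implanted s.c. in both flanks. Oral dosing in 10 mL/kg on a q4dx4 schedule, begun once tumors were visible but not yet measurable. Complete response means no detectable tumor for at least 10 days after the end of treatment.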"}, "NCI-H460 [5]": {"test_system": "NCI-H460", "experiment": "No. of dead mice/ total No. of mice in CD1 mice with human Non-Small-Cell tumor at a oral dose of 1 mg/kg", "format": "ADME, organism-based", "design": "dose 1 mg/kg, route oral", "details": "in vivo", "outline": "as §3"}, "NCI-H460 [6]": {"test_system": "NCI-H460", "experiment": "No. of dead mice/ total No. of mice with human Non-Small-Cell tumor at a oral dose of 2 mg/kg", "format": "ADME, organism-based", "design": "dose 2 mg/kg, route oral", "details": "in vivo", "outline": "as §3"}, "NCI-H460 [7]": {"test_system": "NCI-H460", "experiment": "Percentage of body weight loss in CD1 mice with human Non-Small-Cell tumor at a oral dose of 1 mg/kg", "format": "functional", "outline": "as §2"}, "NCI-H460 [8]": {"test_system": "NCI-H460", "experiment": "Percentage of body weight loss in CD1 mice with human Non-Small-Cell tumor at a oral dose of 4 mg/kg"}, "[9]": {"experiment": "Percentage inhibition of tumor volume in treated versus control mice against human Non-Small-Cell tumor xenograft at a oral dose of 4 mg/kg", "format": "functional", "details": "Mus musculus", "outline": "(§5)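 Nude athymic CD1 mice, 8–10 weeks old, with human lung tumor fragments implanted s.c. in both flanks. Oral dosing in 10 mL/kg, q4dx4, started when tumors were visible but not measurable. Tumor volume = d²×D/2 from caliper diameters. Percent inhibition of treated versus control volume taken 7–10 days after the last dose. Volumes compared by Student's t test, P<0.05.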"}, "NCI-H460 [10]": {"test_system": "NCI-H460", "experiment": "Complete response in CD1 mice with human Non-Small-Cell tumor at a oral dose of 2 mg/kg", "format": "functional", "outline": "as §4"}, "NCI-H460 [11]": {"test_system": "NCI-H460", "experiment": "Percentage inhibition of tumor volume in treated versus control mice against human Non-Small-Cell tumor xenograft at a oral dose of 2 mg/kg", "format": "functional", "details": "Mus musculus", "outline": "as §5"}, "NCI-H460 [12]": {"test_system": "NCI-H460", "experiment": "Complete response in CD1 mice with human Non-Small-Cell tumor at a oral dose of 1 mg/kg", "format": "functional", "outline": "as §4"}, "NCI-H460 [13]": {"test_system": "NCI-H460", "experiment": "Percentage inhibition of tumor volume in treated versus control mice against human Non-Small-Cell tumor xenograft at a oral dose of 1 mg/kg", "format": "functional", "details": "Mus musculus", "outline": "as §5"}, "[14]": {"experiment": "Complete response in CD1 mice with human Non-Small-Cell tumor at a oral dose of 4 mg/kg", "format": "functional, Mus musculus", "outline": "as §4"}, "NCI-H460 [15]": {"test_system": "NCI-H460", "experiment": "No. of dead mice/ total No. of mice with human Non-Small-Cell tumor at a oral dose of 3 mg/kg", "format": "ADME, organism-based", "design": "dose 3 mg/kg, route oral", "details": "in vivo", "outline": "as §3"}, "[16]": {"experiment": "Log 10 cell kill induced by treatment in CD1 mice with human Non-Small-Cell tumor at a oral dose of 2 mg/kg"}, "[17]": {"experiment": "Percentage of body weight loss in mice with lung carcinoma LX-1 at a oral dose of 3 mg/kg", "format": "functional, Mus musculus", "outline": "as §2"}, "[18]": {"experiment": "Percentage of body weight loss in CD1 mice with human Non-Small-Cell tumor at a oral dose of 4 mg/kg", "format": "functional, Mus musculus", "outline": "as §2"}, "[19]": {"experiment": "Cytotoxicity against human non-small-cell lung carcinoma cell line H460 (NSCLC-H460)", "format": "functional, cell-based", "outline": "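Logarithmically growing cells were seeded in duplicate, exposed to drug for 1 h starting 24 h after seeding, and counted by Coulter counter 72 h after exposure. Drug was dissolved in DMSO before dilution. The IC50 is the concentration giving a 50% decrease in growth relative to untreated control.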"}, "NCI-H460 [20]": {"test_system": "NCI-H460", "experiment": "Percentage inhibition of tumor volume in treated versus control mice against human Non-Small-Cell tumor xenograft at a oral dose of 3 mg/kg", "format": "functional", "details": "Mus musculus", "outline": "as §5"}, "NCI-H460 [21]": {"test_system": "NCI-H460", "experiment": "Log 10 cell kill induced by treatment in CD1 mice with human Non-Small-Cell tumor at a oral dose of 2 mg/kg", "format": "functional", "outline": "as §1"}, "[22]": {"experiment": "Percentage inhibition of tumor volume mice with lung carcinoma LX-1 at a oral dose of 3 mg/kg", "format": "functional", "details": "Mus musculus", "outline": "as §5"}, "NCI-H460 [23]": {"test_system": "NCI-H460", "experiment": "Log 10 cell kill induced by treatment in CD1 mice with human Non-Small-Cell tumor at a oral dose of 3 mg/kg", "format": "functional", "outline": "as §1"}, "[24]": {"experiment": "Log 10 cell kill induced by treatment in mice with lung carcinoma LX-1 at a oral dose of 3 mg/kg", "format": "functional, Mus musculus", "outline": "as §1"}, "[25]": {"experiment": "Complete response in mice with lung carcinoma LX-1 at a oral dose of 3 mg/kg", "format": "functional, Mus musculus", "outline": "as §4"}}, "data": [{"smiles": "CC[C@@]1(O)C(=O)OCc2c1cc1n(c2=O)Cc2c-1nc1ccccc1c2/C=N/OC(C)(C)C", "note": "[GIMATECAN]", "values": [{"measurement": "LCK", "setting": "NCI-H460 [1]", "value": 1.4}, {"measurement": "BWL", "setting": "NCI-H460 [2]", "value": 1, "unit": "%"}, {"measurement": "Toxicity", "setting": "[3]", "value": 0}, {"measurement": "CR", "setting": "NCI-H460 [4]", "value": 8}, {"measurement": "Toxicity", "setting": "NCI-H460 [5]", "value": 0}, {"measurement": "Toxicity", "setting": "NCI-H460 [6]", "value": 0}, {"measurement": "BWL", "setting": "NCI-H460 [7]", "value": 0, "unit": "%"}, {"measurement": "BWL", "setting": "NCI-H460 [8]", "value": 23, "unit": "%"}, {"measurement": "inhibition in vivo at 4 mg/kg", "setting": "[9]", "value": 99, "unit": "%"}, {"measurement": "CR", "setting": "NCI-H460 [10]", "value": 5}, {"measurement": "inhibition in vivo at 2 mg/kg", "setting": "NCI-H460 [11]", "value": 99, "unit": "%"}, {"measurement": "CR", "setting": "NCI-H460 [12]", "value": 0}, {"measurement": "inhibition in vivo at 1 mg/kg", "setting": "NCI-H460 [13]", "value": 90, "unit": "%"}, {"measurement": "CR", "setting": "[14]", "value": 4}, {"measurement": "Toxicity", "setting": "NCI-H460 [15]", "value": 2}, {"measurement": "LCK", "setting": "[16]", "value": 2.4}, {"measurement": "BWL", "setting": "[17]", "value": 11, "unit": "%"}, {"measurement": "BWL", "setting": "[18]", "value": 5, "unit": "%"}, {"measurement": "IC50", "setting": "[19]", "value": 0.015, "unit": "µM"}, {"measurement": "inhibition in vivo at 3 mg/kg", "setting": "NCI-H460 [20]", "value": 100, "unit": "%"}, {"measurement": "LCK", "setting": "NCI-H460 [21]", "value": 2.4}, {"measurement": "inhibition in vivo at 3 mg/kg", "setting": "[22]", "value": 100, "unit": "%"}, {"measurement": "LCK", "setting": "NCI-H460 [23]", "value": 2.5}, {"measurement": "LCK", "setting": "[24]", "value": 5.3}, {"measurement": "CR", "setting": "[25]", "value": 8}]}]}
